From ChEMBL document CHEMBL1146219, “Synthesis and evaluation of novel radioiodinated benzamides for malignant melanoma” (J Med Chem, 2007) come the findings set out here.

Details in all cases: in vivo
Data set [1] deals with Blood. Briefly: Biodistribution in blood of B16F0 tumor bearing C57BL/6J mouse at 0.37-0.74 MBq, iv after 48 hrs. The class given is ADME, organism-based. In a few lines: (§1)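 Female C57BL/6J mice (15-18 g) were given B16F0 cells subcutaneously in the left flank (0.1 mL of 3 × 10⁶ viable cells/mL in Ca²⁺/Mg²⁺-free PBS) at 6-7 weeks and used after ten days. [¹²³I]benzamide (0.37-0.74 MBq, 100 µL, saline) was injected via the tail vein. Groups of n = 5 were killed by CO₂ and cervical dislocation. Organs were weighed and γ-counted, and the carcass was counted too.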

Data set [2] relates to Kidney. The experiment in a line: Biodistribution in kidney of B16F0 tumor bearing C57BL/6J mouse at 0.37-0.74 MBq, iv after 1 hr. Format: ADME, organism-based. In a few lines: as §1
The test system of data set [3] is Kidney. Briefly: Biodistribution in kidney of B16F0 tumor bearing C57BL/6J mouse at 0.37-0.74 MBq, iv after 3 hrs. The class given is ADME, organism-based. In a few lines:
as §1

Data set [4] has as its system Liver. Briefly: Biodistribution in liver of B16F0 tumor bearing C57BL/6J mouse at 0.37-0.74 MBq, iv after 48 hrs. The class given is ADME, organism-based. The method, boiled down: as §1
Data set [5] relates to Liver. The experiment in a line: Biodistribution in liver of B16F0 tumor bearing C57BL/6J mouse at 0.37-0.74 MBq, iv after 3 hrs. The class given is ADME, organism-based. In a few lines: as §1
The subject of data set [6] is Kidney. Briefly: Biodistribution in kidney of B16F0 tumor bearing C57BL/6J mouse at 0.37-0.74 MBq, iv after 24 hrs. The class given is ADME, organism-based. The method, boiled down: as §1
Data set [7] has as its system Brain. Briefly: Biodistribution in brain of B16F0 tumor bearing C57BL/6J mouse at 0.37-0.74 MBq, iv after 6 hrs. Format: ADME, organism-based. The method, boiled down:
as §1

For data set [8], the system named is Heart. The experiment in a line: (§2) Biodistribution in heart of B16F0 tumor bearing C57BL/6J mouse at 0.37-0.74 MBq, iv after 6 hrs. Format: ADME, organism-based. In a few lines: as §1
The subject of data set [9] is Kidney. The experiment in a line: Biodistribution in kidney of B16F0 tumor bearing C57BL/6J mouse at 0.37-0.74 MBq, iv after 48 hrs. The class given is ADME, organism-based. The method, boiled down:
as §1

Data set [10] concerns Heart. The experiment in a line: Biodistribution in heart of B16F0 tumor bearing C57BL/6J mouse at 0.37-0.74 MBq, iv after 24 hrs. Format: ADME, organism-based. In a few lines:
as §1

Data set [11] is described as follows: Biodistribution in eye of B16F0 tumor bearing C57BL/6J mouse at 0.37-0.74 MBq, iv after 24 hrs in presence of haloperidol. Format: ADME, organism-based. The method, boiled down:
(§3)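 Haloperidol blocking in B16F0-bearing C57BL/6J mice: 1 mg/kg haloperidol was given iv 5 min before the iv [¹²³I]benzamide (0.37-0.74 MBq). Groups of n = 5 were killed at 1 or 24 h. Tissues were weighed and γ-counted as in the biodistribution study and compared with untreated controls by one-way ANOVA, with p < 0.01 taken as significant.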

Data set [12] relates to Liver. The experiment in a line: Biodistribution in liver of B16F0 tumor bearing C57BL/6J mouse at 0.37-0.74 MBq, iv after 1 hr. The class given is ADME, organism-based. In a few lines: as §1
The test system of data set [13] is Liver. Briefly: Biodistribution in liver of B16F0 tumor bearing C57BL/6J mouse at 0.37-0.74 MBq, iv after 1 hr in presence of haloperidol. The class given is ADME, organism-based. The method, boiled down:
as §3

The subject of data set [14] is Liver. Briefly: Biodistribution in liver of B16F0 tumor bearing C57BL/6J mouse at 0.37-0.74 MBq, iv after 24 hrs. Format: ADME, organism-based. In a few lines: as §1
Data set [15] is described as follows: Biodistribution in melanoma of B16F0 tumor bearing C57BL/6J mouse at 0.37-0.74 MBq, iv after 24 hrs. The class given is ADME, organism-based, B16-F0. The method, boiled down:
as §1

For data set [16], the system named is Heart. Described as §2. The class given is ADME, organism-based. The method, boiled down:
as §1
The source holds these as a separate data set.

For data set [17], the system named is Lung. The experiment in a line: Biodistribution in lung of B16F0 tumor bearing C57BL/6J mouse at 0.37-0.74 MBq, iv after 24 hrs in presence of haloperidol. Format: ADME, organism-based. In a few lines: as §3
Data set [18] can be described thus: Biodistribution in eye of B16F0 tumor bearing C57BL/6J mouse at 0.37-0.74 MBq, iv after 1 hr in presence of haloperidol. The class given is ADME, organism-based. The method, boiled down: as §3
Data set [19] relates to Heart. Briefly: Biodistribution in heart of B16F0 tumor bearing C57BL/6J mouse at 0.37-0.74 MBq, iv after 48 hrs. The class given is ADME, organism-based. The method, boiled down: as §1
In data set [20] the test system is Blood. Briefly: Biodistribution in blood of B16F0 tumor bearing C57BL/6J mouse at 0.37-0.74 MBq, iv after 6 hrs. The class given is ADME, organism-based. The method, boiled down: as §1
The nature of data set [21]: Biodistribution in tumor of B16F0 tumor bearing C57BL/6J mouse at 0.37-0.74 MBq, iv after 24 hrs in presence of haloperidol. The class given is ADME, organism-based, B16-F0. The method, boiled down: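 B16F0 tumor-bearing C57BL/6J mice, groups of n = 5, given haloperidol 1 mg/kg i.v. 5 min before the i.v. [¹²³I]tracer (0.37-0.74 MBq). Killed at 1 or 24 h. Tissues γ-counted as for biodistribution and compared with untreated controls by one-way ANOVA, significance p < 0.01.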

Data set [22] concerns Lung. Briefly: Biodistribution in lung of B16F0 tumor bearing C57BL/6J mouse at 0.37-0.74 MBq, iv after 6 hrs. Format: ADME, organism-based. In a few lines:
as §1

SMILES strings stand for the structures.

Regarding `CCCCN(C)CCCCNC(=O)c1cc([123I])c(NC(C)=O)cc1OC`, the Drug uptake in data set [1] was determined as 0.04 % ID/g; in [2] it was 21.6 % ID/g; in data set [3], 3.9 % ID/g; in [4] it was 0.38 % ID/g; in [5], 5 % ID/g; in data set [6], 0.12 % ID/g. The Drug uptake in data set [7] is on record as 0.03 % ID/g; in data set [8] it was 0.54 % ID/g; in data set [9], 0.07 % ID/g; in data set [10], 0.12 % ID/g; in data set [11] it was 18.7 % ID/g; in data set [12], 16.8 % ID/g. Further, the Drug uptake in [13] stood at 15.6 % ID/g; in [14] it was 0.47 % ID/g; in data set [15], 6.1 % ID/g; in [16] it was 0.75 % ID/g; in data set [17] it was 0.02 % ID/g; in [18], 16.9 % ID/g. The Drug uptake in [19] turned out to be 0.13 % ID/g; in data set [20], 0.71 % ID/g; in [21], 4.5 % ID/g; in data set [22], 0.56 % ID/g.
